According to article PMC12597218 (Chemmedchem, 2025):
Converted amounts (≈) assume the structure as drawn. One block for each molecule: values may come before it.

What was measured:
[1] = system: Nrf2 (ARE stimulation) in HEK293‐ARE‐Luc reporter cell line; experiment: Intracellular Nrf2 activation assay; type: cell-based; settings: 24 h; for Nrf2 activity, fold change in luminescence intensity compared with the control group: test sample 10 μM, n = 3; for Intracellular Nrf2 activating effect at lower concentration (dose‐dependency): 5 μM
Procedure, shortened: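 HEK293‐ARE‐Luc (NRF2/ARE luciferase stable line) cells (2.0 × 10⁴/well) were grown 24 h, then given test compound in DMSO (1, 2.5, 5 or 10 μM) for 24 h. One‐step luciferase reagent was added for 15 min at room temperature and luminescence read. Activation is expressed as the luminescence ratio to vehicle control, n = 3. tBHQ served as reference.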

[2] = Solubility in PBS; type: physicochemical; settings: 37 °C, pH 7.4, aqueous buffer, kinetic from dmso stock
Procedure, shortened: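 A 10 mM DMSO stock of test compound was diluted into PBS and rotated at 1,000 rpm, 37 °C, for 4 h. The solution was filtered through a 0.45 μm PVDF membrane by centrifugation. […] Two technical replicates.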

[3] = Protein binding ratio; type: in vitro ADME; settings: bovine, 10% FBS (fetal bovine serum), pH 7.4
Procedure, shortened: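 Test compound (1 μM) in 10% FBS (150 μL) was dialysed against 150 μL of 0.1 M phosphate buffer (pH 7.4) across a 12–14 kDa MWCO membrane, 37 °C, 6 h, 80 rpm. Buffer and serum samples were matrix‐matched, precipitated with acetonitrile/IS, and analysed by LC‐MS/MS. fu = C_buffer/C_plasma. Two technical replicates.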

[4] = Metabolic stability in human liver microsomes; type: in vitro ADME; settings: pH 7.4
Procedure, shortened: (§1)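 Test compound (1 μM) with human or mouse liver microsomes (0.2 mg mL⁻¹), 1 mM EDTA and 0.1 M phosphate (pH 7.4) was preincubated 5 min. Reaction was started with 1 mM NADPH (final) and run 30 min at 37 °C. Samples were quenched in acetonitrile with methyltestosterone internal standard, and parent loss versus time zero was measured by LC–MS/MS. CLint was scaled using 48.8/45.4 mg protein per g liver and 25.7/87.5 g liver per kg (human/mouse). Two technical replicates.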

[5] = system: LPS‐stimulated RAW264.7 cells; experiment: Anti‐inflammatory effect in LPS‐stimulated RAW264.7 cells; type: cell-based, Murine; settings: RAW264.7, pretreated 8 h
Procedure, shortened: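 For NO, RAW264.7 cells (5 × 10⁵ cells/500 μL; DMEM, 10% FBS, 37 °C, 5% CO₂) were treated with test compound, given LPS (1 μg mL⁻¹) after 8 h, and incubated 16 h at 37 °C. Supernatant was mixed with Griess reagent and absorbance read at 540 nm. NO was quantified against a NaNO₂ standard. Mean ± SD.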

[6] = target: Keap1‐DC domain and the ETGE‐motif fragment peptide of Nrf2 (Homo sapiens, UniProt Q14145); experiment: Fluorescence polarization; type: binding
Procedure, shortened: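 Fluorescence polarization read-out, using a commercial Keap1–Nrf2 inhibitor screening kit run according to the manufacturer's protocol with slight modifications.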

[7] = Metabolic stability in mouse liver microsomes; type: in vitro ADME; settings: pH 7.4
Procedure, shortened: as §1

[8] = system: HEK293‐ARE‐Luc cells; experiment: Cytotoxicity; type: cell-based; settings: concentrations up to 50 μM
Procedure, shortened: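 HEK293‐ARE‐Luc cells (5.0 × 10⁴/well; DMEM, 10% FBS, 37 °C, 5% CO₂) were grown 24 h, then exposed to test compound added in DMSO for 24 h. CCK‐8 (WST‐8) reagent was added for 4 h and absorbance read at 420 nm. Cell viability was calculated, n = 3.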

[9] = Parallel artificial membrane permeability assay; type: in vitro ADME; settings: PAMPA
[10] = system: HO‐1 and NQO1 mRNA; experiment: Nrf2 target gene mRNA expression in RAW264.7 cells; type: cell-based, Murine; settings: 8 h
Procedure, shortened: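 RAW264.7 murine macrophage‐like cells (DMEM, 10% FBS, 37 °C, 5% CO₂) were treated with test compound for 8 h. HO‐1 and NQO1 mRNA were then measured by quantitative real‐time RT‐PCR with gene‐specific primers, with GAPDH primers also listed. Experiments were independent, at least three times. Mean ± SD.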

[11] = LPS 1 μg mL^−1, ELISA and RT‐PCR

Keap1‐DC domain and the ETGE‐motif fragment peptide of Nrf2, sequence (Q14145 2-624 limits assumed): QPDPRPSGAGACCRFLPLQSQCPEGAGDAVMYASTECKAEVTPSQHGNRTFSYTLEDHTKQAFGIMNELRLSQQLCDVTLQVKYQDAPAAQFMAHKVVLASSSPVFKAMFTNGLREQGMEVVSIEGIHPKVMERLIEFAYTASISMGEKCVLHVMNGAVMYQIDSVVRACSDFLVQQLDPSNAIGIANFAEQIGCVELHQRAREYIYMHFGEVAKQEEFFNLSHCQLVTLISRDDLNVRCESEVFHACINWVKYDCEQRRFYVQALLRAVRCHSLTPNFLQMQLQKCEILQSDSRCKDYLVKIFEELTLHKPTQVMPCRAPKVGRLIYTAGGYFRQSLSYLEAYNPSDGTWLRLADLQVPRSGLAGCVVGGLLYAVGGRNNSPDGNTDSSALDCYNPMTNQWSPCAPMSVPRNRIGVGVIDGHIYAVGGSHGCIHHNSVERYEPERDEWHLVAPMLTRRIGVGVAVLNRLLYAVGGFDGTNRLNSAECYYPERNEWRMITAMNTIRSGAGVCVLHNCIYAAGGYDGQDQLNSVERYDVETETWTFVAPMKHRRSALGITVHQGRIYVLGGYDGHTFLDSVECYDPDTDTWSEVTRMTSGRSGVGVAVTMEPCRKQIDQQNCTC

Structure (SMILES): CCOc1ccc(S(=O)(=O)Nc2cc(CC(=O)Nc3ccccc3)c(NS(=O)(=O)c3ccc(OCC)cc3)c3ccccc23)cc1 [Compound 5h, 2‐(1,4‐Bis((4‐ethoxyphenyl)sulfonamido)naphthalen‐2‐yl)‐N‐phenylacetamide]
Nrf2 activity, fold change in luminescence intensity compared with the control group [1]: no effect on Nrf2 activity

Structure (SMILES): Cc1cc(=O)n(-c2ccccc2)n1C [antipyrine]
Papp at 4 h [9]: 23.1 ×10⁻⁶ cm/s

Structure (SMILES): COCCc1ccc(OCC(O)CNC(C)C)cc1 (stereo not shown) [metoprolol]
Papp at 4 h [9]: 1.85 ×10⁻⁶ cm/s

Structure (SMILES): CC(C)(C)c1cc(O)ccc1O [tBHQ, tert‐butylhydroquinone, reference compound]
Nrf2 activity, fold change in luminescence intensity compared with the control group [1]: approximately tenfold

Continued, in another order:

solubility at 4 h [2]: 2.65 µM (≈ 1.69 µg/mL)
fraction unbound at 6 h, 1 μM [3]: < 0.0342
CLint scaled at 1 μM [4]: 546 mL/min/kg
IC50 [6]: 1070 ± 40 nM
CLint scaled at 1 μM [7]: 2290 mL/min/kg
Papp at 4 h [9]: 3.06 ×10⁻⁶ cm/s
Structure (SMILES): CCOc1ccc(S(=O)(=O)Nc2cc(CC(=O)N3CCCC3)c(NS(=O)(=O)c3ccc(OCC)cc3)c3ccccc23)cc1 [Compound 5i, N,N′‐(2‐(2‐Oxo‐2‐(pyrrolidin‐1‐yl)ethyl)naphthalene‐1,4‐diyl)bis(4‐ethoxybenzenesulfonamide)]
CCL2 expression [5, 11]: dose‐dependent reduction
TNF‐α expression [5, 11]: dose‐dependent reduction
Nitric oxide (NO) level ([5]; LPS 1 μg mL^−1, Griess reagent): dose‐dependent reduction
iNOS expression ([5]; LPS 1 μg mL^−1, RT‐PCR): dose‐dependent reduction
Cytotoxicity (WST‐8 assay) [8]: did not exhibit cytotoxicity
NQO1 mRNA expression, increase ([10]; 12.5 µM and higher concentrations): approximately 50 fold
HO‐1 mRNA expression ([10]; 12.5 μM): significantly upregulated
HO‐1 mRNA expression at higher concentrations ([10]; concentrations above 12.5 μM): downregulated the gene relative to the peak expression
Intracellular Nrf2 activating effect at lower concentration (dose‐dependency) [1]: notable activity

IC50 [6]: 2430 ± 170 nM
Structure (SMILES): CCOc1ccc(S(=O)(=O)Nc2cc(CC(=O)N3CCCCC3)c(NS(=O)(=O)c3ccc(OCC)cc3)c3ccccc23)cc1 [Compound 5j, N,N′‐(2‐(2‐Oxo‐2‐(piperidin‐1‐yl)ethyl)naphthalene‐1,4‐diyl)bis(4‐ethoxybenzenesulfonamide)]
Intracellular Nrf2 activating effect at lower concentration (dose‐dependency) [1]: notable activity
Nrf2 activity, fold change in luminescence intensity compared with the control group [1]: notable Nrf2 activation effects
